Reference: ChEMBL document CHEMBL4513216, “Probing the Open Global Health Chemical Diversity Library for Multistage-Active Starting Points for Next-Generation Antimalarials” (ACS Infect Dis, 2020)

Experiment: Toxicity liver stage against HepG2, at 10uM
Type: cell-based
Design: test concentration 10 uM, cell line HepG2-A16-CD81EGFP
Conditions: human, HepG2-A16-CD81EGFP cells; read-out: INHIBITION
Summary of the method: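 Uninfected HepG2-A16-CD81EGFP cells, 3 × 10^3 per well, 1536-well, plated on prespotted compound at 10 μM final, parasite-free screening media added to match infected plates; puromycin 10 μM positive, DMSO 0.5% negative; run in parallel with 48 h PbLuc assay at 37 °C, 5% CO2; viability by CellTiter-Glo luminescence, normalized to controls.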

Row | Compound | cytotoxicity at 10 µM [%]
1 | CCCNC(=O)COc1cc(C)c2c(C)nn(-c3ccc(C)cc3)c2n1 | -0.217
2 | O=c1[nH]cc(Nc2ccc(Cl)cc2)c(=O)[nH]1 | 18.4
3 | O=c1ccc(-n2ccnc2)nn1CCNS(=O)(=O)c1ccc(Cl)s1 | -1.36
4 | Cn1nnc2c(N3CC(C(=O)NCc4ccccc4F)C3)ncnc21 | 0.447
5 | CCCc1nnsc1C(=O)NCC(O)c1ccoc1 (stereo not given) | 4.25
6 | CCc1ccc(S(=O)(=O)NCCC(O)c2ccoc2)s1 (stereo not given) | -10.9
7 | CN(C)c1cccc(C(=O)N2CCc3ccc(=O)[nH]c3CC2)c1 | 9.23
8 | CS(=O)(=O)N[C@@H]1COC[C@@H]2CN(Cc3ccoc3)C[C@@H]21 | -4.85
9 | Cc1ccc2c(c1)CCC21CCN(CCO)CC1 | -0.675
10 | CS(=O)(=O)N1CC[C@H]2O[C@@H](C(=O)NCc3ccco3)CC[C@H]21 | 4.23
11 | COc1ncccc1C(=O)N1CC[C@H]2C[C@@H](c3noc(C)n3)O[C@@H]2C1 | 4.76
12 | CN(C)CC1CSCCCN1C(=O)Nc1ccc(C(C)(C)C)cc1 (stereo not given) | 6.79
13 | CCN1C[C@H]2CCN(C(=O)NC3CCCC3)CC[C@H]2S1(=O)=O | -3.52
14 | CCO[C@@H]1CO[C@@]2(CCCN(C(=O)COc3ccccc3OC)C2)C1 | 3.51
15 | CCN(CC)CCNC(=O)c1cc(C(C)C)nc(N2CCCC2)n1 | -2.44
16 | O=C(NCCc1cc(N2CCOCC2)nc(N2CCCC2)n1)C1CC1 | 6.8
17 | Cc1nonc1CNC(=O)C(C)Oc1ccccc1F (stereo not given) | 2.57
18 | Cc1cn[nH]c1C1CCCN1Cc1ccc(F)c(F)c1 (stereo not given) | 4.14
19 | CN1CCCC1(CCCc1cccnc1)C(=O)NCc1nccn1C (stereo not given) | 0.732
20 | Oc1cc(C2CCCCN2C2CCCC2)nc(-c2cccnc2)n1 (stereo not given) | 11.2
21 | Cc1cccc(CN2CCCC[C@H]3CN(c4ncccn4)C[C@H]32)c1 | 1.18
22 | CN1CCCCC1c1ccc(-n2ccnc2)nc1 (stereo not given) | 5.01

Row | Compound | cytotoxicity at 10 µM [%]
23 | CN1CCC(c2cccc(-c3ccc(C(=O)O)cc3)n2)CC1 | -0.358
24 | COc1ccc(S(=O)(=O)N2C[C@H](OC)[C@]3(CCCO3)C2)cc1 | 1.64
25 | Cc1cccc(CS(=O)(=O)CC(O)Cn2cccn2)c1 (stereo not given) | -2.07
26 | Cc1cc(NC(=O)c2ccc(N3CCOCC3)c(F)c2)[nH]n1 | -33.9
27 | Cc1noc(OCc2csc(C)n2)n1 | -2.54
28 | CNC(=O)Cn1ccc2ccc(NC(=O)NC(C)C(C)C)cc21 (stereo not given) | 3.36
29 | CCC(O)(CNCc1ncc[nH]1)c1ccc(Br)cc1 (stereo not given) | 3.54
30 | CS(=O)(=O)N1CCCN(CCCSCc2ccccc2)CC1 | -2.35
31 | COc1ccc(C2CCCN2c2nnc(C)s2)c(OC)c1 (stereo not given) | 9.74
32 | CCN(CC1CCOC1)C(=O)c1ccc(COc2ccccc2C#N)o1 (stereo not given) | 3.34
33 | CN(Cc1nccn1C)S(=O)(=O)N1CCCC1c1ccco1 (stereo not given) | 3.21
34 | O=c1[nH]ncc(NCCOc2cccc(Br)c2)c1Cl | 41.8
35 | O=C(CCCc1ccccn1)NCC(O)c1c(F)cccc1F (stereo not given) | -7.85
36 | COc1cccc(SCC(=O)N2CCCC(N3CCCC3=O)C2)c1 (stereo not given) | 6.16
37 | CC(C)C(O)CNC(=O)CCCc1ccccn1 (stereo not given) | 0.665
38 | CC(C)CNC(=O)c1ccc(NC(=O)NC2CC2)cc1Cl | 2.56
39 | CCc1ccsc1C(=O)N1CCN(C(=O)c2ccc(C)o2)CC1 | 6.98
40 | O=C(c1cc(-n2cccn2)ccn1)N(CC1CCC1)CC(F)(F)F | 6.4
41 | Cc1ccc(CCCC(=O)N2CCN(C3CCCN(C)C3)CC2)s1 (stereo not given) | 5.82
42 | CC(=O)c1c(F)cccc1NCC(O)c1ccc(F)c(F)c1 (stereo not given) | 13.3
43 | CCCn1nc(-c2nc(COC)no2)ccc1=O | -11.6
44 | Cc1cnn(CC(C)Nc2nc(C)cc(N(C)C)n2)c1 (stereo not given) | 7.07

Row | Compound | cytotoxicity at 10 µM [%]
45 | CCc1cnc(CCNC(C)CC(=O)Nc2cccc(C)c2C)s1 (stereo not given) | 6.69
46 | O=C(c1ccc(F)c(F)c1)N1CCCC1CN1CCCC1 (stereo not given) | 2.92
47 | Cc1ccc(O)c(CNC2CCc3nc(C(C)C)nn3C2)n1 (stereo not given) | -8.54
48 | Cc1ncsc1C(=O)NCCOc1ncc(Cl)cc1Cl | 7.67
49 | CCOCC1CN(C(=O)c2ccoc2)Cc2cnn(C)c21 (stereo not given) | 0.13
50 | Cc1ccc(CN2C[C@@H](C(=O)Nc3cccnc3)C[C@H]3OCC[C@H]32)o1 | 3.82
51 | CC(C)c1cc(C(=O)N2CC[C@@H](c3ccc4c(c3)OCO4)[C@H](O)C2)[nH]n1 | 3.29
52 | Cn1c(C(N)=O)cc2c1CN(C(=O)C1CCCN(C3CCCC3)C1)CC2 (stereo not given) | -47.1
53 | Cc1cc(CN(C)C(=O)c2cccc(CCC(C)(C)O)c2)no1 | -2.02
54 | COc1cc(Cl)cc(CN2CCCC(N3CCOCC3)C2)c1OC (stereo not given) | 0.944
55 | CCN(Cc1nc(C)no1)C(=O)C1CC(=O)N(Cc2cccnc2)C1 (stereo not given) | 4.03
56 | CCc1ccc(CN2CCN(Cc3ncc[nH]3)[C@H]3CS(=O)(=O)C[C@H]32)nc1 | -0.235
57 | CCOC(=O)C1CCCCN1Cc1c[nH]nc1-c1cc2ccccc2o1 (stereo not given) | 4.8
58 | Cc1nc(CNC(=O)c2cc(COc3ccccc3)[nH]n2)n[nH]1 | 8.52
59 | Cc1nc(C)c(C)c(N2C[C@@H](CN3CCCN(C)CC3)[C@@H](CO)C2)n1 | -10.4
60 | Cc1cc(C)n2nc(CC(=O)N3CC[C@H]4NCCC[C@]4(CO)C3)nc2n1 | -0.363
61 | CN(C)CCNc1cc(-c2ccccc2C(N)=O)c2cc[nH]c2n1 | 0.343
62 | CSc1ccc(CN(CCO)C(=O)CCOc2ccccc2)cc1 | 2.08
63 | O=c1[nH]c(COc2cccc(F)c2)nc2c1CCNC2 | 10.1
64 | CCCc1cncnc1N1CCC2(CCC(=O)N(CCOC)C2)CC1 | 1.86
65 | COCc1cn(CC2CCN(Cc3c(C)[nH]c4ccccc34)CC2)nn1 | -5.36
66 | Cc1ccc2nc(C)cc(C(=O)NC(C)c3nnn[nH]3)c2c1 (stereo not given) | 7.8

Row | Compound | cytotoxicity at 10 µM [%]
67 | Cc1cc(-c2nn3c(C)nnc3s2)n[nH]1 | 6.52
68 | O=C(Nc1cnc2n1CCCC2)C1CCCN1C1CCNCC1 (stereo not given) | 11.6
69 | O=C(CCc1cc2n(n1)CCN(Cc1ncc[nH]1)C2)N1CCCC1 | -5.77
70 | CCC(NC(=O)c1c(C(=O)O)cnn1C)c1ccc(C)cc1C (stereo not given) | -7.58
71 | Cc1c2c(C(F)F)cc(SCC(=O)O)nc2nn1C | -9.38
72 | Cc1ccc(C(C)NC(=O)CNCCn2cccn2)cc1C (stereo not given) | -6.63
73 | Cc1cc(CNC(=O)CCc2c(C)nc3cc(O)nn3c2C)no1 | -3.27
74 | COCCN1CCC(NCc2cccc(C)c2)C1 (stereo not given) | 2.76
75 | Cc1nccc(-c2cccc(NCC(=O)N3CCOC(C)C3)c2)n1 (stereo not given) | -0.776
76 | Cn1ccnc1CN1CCCN(C(=O)c2cccc(CC#N)c2)CC1 | -2.13
77 | CC(=O)N1CCCN(C(=O)NCc2ccc(-c3ccn[nH]3)cc2)CC1 | 0.322
78 | NC(=O)NCC1CCCCN1C(=O)c1cc(F)cc(F)c1 (stereo not given) | -8.15
79 | Cc1ccc(-n2nnc(C(=O)NC(C)C)c2C2CC2)cc1 | -3.37
80 | CCc1nnc(CN2CCOC(Cn3cc(C)cn3)C2)o1 (stereo not given) | -6.59
81 | NC(=O)c1ccc(OCC(=O)NS(=O)(=O)c2ccc3c(c2)CCC3)cc1 | -8.89
82 | CCNC(=O)NC(=O)CN1CCC(c2cccc(F)c2)C1 (stereo not given) | -9.45
83 | COC(=O)c1cccc(C(=O)N2CCCC(n3cncn3)C2)c1 (stereo not given) | -6.48
84 | O=C(COCCOc1ccccc1)N1CCCC(n2ccnc2)C1 (stereo not given) | -19.6
85 | Cc1nc(C)n(CC2CCCN(CC3CCCCC3)C2)n1 (stereo not given) | 2.04
86 | O=C(NCCn1nc2ccccn2c1=O)c1cc[nH]n1 | 3.45
87 | Clc1snnc1CN1CCOC(CNc2cccnn2)C1 (stereo not given) | -11
88 | CC(C)(NCC(=O)NCC(F)(F)F)c1ccc2c(c1)OCCO2 | -8.23

Row | Compound | cytotoxicity at 10 µM [%]
89 | CC(Nc1cccc(CN2CCOC2=O)c1)C(=O)NC(N)=O (stereo not given) | -7.44
90 | Cc1cc(C2CCCN2CCCS(=O)(=O)c2ccccc2)no1 (stereo not given) | -8.83
91 | c1cnnc(N2CCCC2CNCc2nc(C3CC3)no2)c1 (stereo not given) | -22.6
92 | O=C(Nc1ccccc1F)N(CCO)Cc1ccsc1 | 2.05
93 | O=C(CN1CCC(c2cccc(F)c2)C1)NCC(F)(F)F (stereo not given) | -10.4
94 | Cc1cccc(OCCC(=O)N2CCCN(C(N)=O)CC2)c1C | -6.8
95 | CC(C)OCCCNC(=O)CN1CCC(N2CCN(C)C2=O)CC1 | -6.82
96 | CC(Cn1ccnc1)NC(=O)NCCc1ccc2c(c1)OCCO2 (stereo not given) | -1.35
97 | O=C(Cc1ccc2c(c1)OCCO2)NCCc1nnc2n1CCC2 | -9.78
98 | c1cnc(-c2nc(CN3CCCC(Cn4cncn4)C3)cs2)nc1 (stereo not given) | -7.91
99 | Cc1cc(CN(C)C(=O)NCC(C)N2CCc3ccccc32)no1 (stereo not given) | -5.43
100 | O=S(=O)(C1CC1)N1C[C@H](Oc2ccccn2)[C@H]2OCCC[C@H]21 | -3.7
101 | Cc1cc(N(C)C)nc(C2CCCN2)n1 (stereo not given) | -11.1
102 | CN(C)C(=O)COC[C@@]12CCC[C@@H]1CNC2 | 0.903
103 | COC1COC2(CCN(CC3CC3)CC2)C1 (stereo not given) | -103
104 | O=C1[C@H]2CN(S(=O)(=O)C3CC3)C[C@H]2CN1Cc1cccnc1 | -0.0545
105 | c1cnc(N2C[C@@H]3COC[C@]3(COCC3CCCC3)C2)nc1 | -8.85
106 | Cc1oncc1C(=O)N1C[C@H](OCc2ccccn2)[C@H]2OCCC[C@H]21 | -0.385
107 | Cn1cccc1C(=O)NCc1cn2c(n1)CN(Cc1cccnc1)CC2 | -113
108 | Cc1nc(CN2CCOCC3(CCCN(c4cnccn4)C3)C2)cs1 (stereo not given) | -1.81
109 | COc1ccc(CN2C[C@H]3CC[C@@H](C2)N(S(C)(=O)=O)C3)cc1 | -5.75
110 | Cc1ncsc1CN1C[C@@H]2CC[C@H]1CN(Cc1ccccc1)C2 | -14.1
